Measured values taken from ChEMBL document CHEMBL1125784, “Geiparvarin analogues. 2. Synthesis and cytostatic activity of 5-(4-arylbutadienyl)-3(2H)-furanones and of N-substituted 3-(4-oxo-2-furanyl)-2-buten-2-yl carbamates” (J Med Chem, 1991).
Converted amounts (≈) assume the structure as drawn.

Test system: MOLT-4F
Assay: Inhibitory activity against proliferation of human T-lymphoblast Molt/4F tumor cell line
Format: functional, cell-based
Conditions: not given
Method in brief: (§1)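 Molt/4F or FM3A cells were suspended in growth medium and plated at 5×10^4 cells/well with varying compound concentrations. They proliferated 72 h at 37 °C in a humidified, CO2-controlled atmosphere before Coulter-counter enumeration. IC50 is the concentration giving a 50% drop in viable cell count.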

SMILES | IC50 [µg/mL]
COc1ccc(/C=C/C=C(\C)C2=CC(=O)C(C)(C)O2)cc1 | 10 (≈ 35.2 µM)
C/C(=C\COC(=O)NC(C)C)C1=CC(=O)C(C)(C)O1 | 6.6 (≈ 24.7 µM)
C/C(=C\COC(=O)NC1CCCCC1)C1=CC(=O)C(C)(C)O1 | 3.4 (≈ 11.1 µM)
C/C(=C\C=C/C1CCCCC1)C1=CC(=O)C(C)(C)O1 | 7.1 (≈ 27.3 µM)
C/C(=C\C=C\c1ccccc1)C1=CC(=O)C(C)(C)O1 | 14 (≈ 55 µM)
C/C(=C\COC(=O)NCc1ccccc1)C1=CC(=O)C(C)(C)O1 | 6 (≈ 19 µM)
C/C(=C\COC(=O)Nc1ccccc1)C1=CC(=O)C(C)(C)O1 | > 200
CCCCNC(=O)OC/C=C(\C)C1=CC(=O)C(C)(C)O1 | 5.3 (≈ 18.8 µM)
C/C(=C\COC(=O)NC(C)(C)C)C1=CC(=O)C(C)(C)O1 | 6.1 (≈ 21.7 µM)
C=CCNC(=O)OC/C=C(\C)C1=CC(=O)C(C)(C)O1 | 7.7 (≈ 29 µM)

Test system: MOLT-4F
Assay: Inhibitory activity against proliferation of human(Molt/4F) tumor cell.
Format: functional, cell-based
Conditions: not given
Method in brief: as §1

SMILES | IC50 [µg/mL]
COc1cc2ccc(=O)oc2cc1OC/C=C(\C)C1=CC(=O)C(C)(C)O1 | 2.9 (≈ 8.14 µM)
C/C(=C\C=C\c1ccc2ccc(=O)oc2c1)C1=CC(=O)C(C)(C)O1 | 13 (≈ 40.3 µM)
CCCCCCCCNC(=O)OC/C=C(\C)C1=CC(=O)C(C)(C)O1 | 1.7 (≈ 5.04 µM)
C/C(=C\COC(=O)NCCCl)C1=CC(=O)C(C)(C)O1 | 10.7 (≈ 37.2 µM)

Test system: MT4
Assay: Inhibitory activity against proliferation of human(MT-4) tumor cell.
Format: functional, cell-based
Conditions: not given
Method in brief: (§2)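 MT-4 cells in growth medium, plated at 6.25×10^4 cells/well with serial compound concentrations. Incubation was 72 h at 37 °C, humidified and CO2-controlled, then cells were counted electronically (Coulter). IC50 is the concentration lowering viable cell number by 50%.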

SMILES | IC50 [µg/mL]
COc1cc2ccc(=O)oc2cc1OC/C=C(\C)C1=CC(=O)C(C)(C)O1 | 0.6 (≈ 1.68 µM)
C/C(=C\C=C\c1ccc2ccc(=O)oc2c1)C1=CC(=O)C(C)(C)O1 | 2.9 (≈ 9 µM)
CCCCCCCCNC(=O)OC/C=C(\C)C1=CC(=O)C(C)(C)O1 | 1.3 (≈ 3.85 µM)
C/C(=C\COC(=O)NCCCl)C1=CC(=O)C(C)(C)O1 | 6.4 (≈ 22.2 µM)

Test system: L1210
Assay: Inhibitory activity against proliferation of murine (L1210) tumor cell.
Format: functional, cell-based
Conditions: Mus musculus
Method in brief: (§3)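 L1210 cells in growth medium, seeded at 5×10^4 cells/well with a range of test compound concentrations, grown 48 h at 37 °C in humidified CO2-controlled air. Cells were counted in a Coulter counter. IC50 is the concentration reducing viable cell number by 50%.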

SMILES | IC50 [µg/mL]
COc1cc2ccc(=O)oc2cc1OC/C=C(\C)C1=CC(=O)C(C)(C)O1 | 2 (≈ 5.61 µM)
C/C(=C\C=C\c1ccc2ccc(=O)oc2c1)C1=CC(=O)C(C)(C)O1 | 63 (≈ 195 µM)
CCCCCCCCNC(=O)OC/C=C(\C)C1=CC(=O)C(C)(C)O1 | 2 (≈ 5.93 µM)
C/C(=C\COC(=O)NCCCl)C1=CC(=O)C(C)(C)O1 | 5.1 (≈ 17.7 µM)

Test system: L1210
Assay: Inhibitory activity against proliferation of murine leukemia L1210 tumor cell line
Format: functional, cell-based
Conditions: Mus musculus
Method in brief: as §3

SMILES | IC50 [µg/mL]
COc1ccc(/C=C/C=C(\C)C2=CC(=O)C(C)(C)O2)cc1 | 18 (≈ 63.3 µM)
C/C(=C\COC(=O)NC(C)C)C1=CC(=O)C(C)(C)O1 | 4.9 (≈ 18.3 µM)
C/C(=C\COC(=O)NC1CCCCC1)C1=CC(=O)C(C)(C)O1 | 3.7 (≈ 12 µM)
C/C(=C\C=C/C1CCCCC1)C1=CC(=O)C(C)(C)O1 | 23 (≈ 88.3 µM)
C/C(=C\C=C\c1ccccc1)C1=CC(=O)C(C)(C)O1 | 14 (≈ 55 µM)
C/C(=C\COC(=O)NCc1ccccc1)C1=CC(=O)C(C)(C)O1 | 4.7 (≈ 14.9 µM)
C/C(=C\COC(=O)Nc1ccccc1)C1=CC(=O)C(C)(C)O1 | > 200
CCCCNC(=O)OC/C=C(\C)C1=CC(=O)C(C)(C)O1 | 2.6 (≈ 9.24 µM)
C/C(=C\COC(=O)NC(C)(C)C)C1=CC(=O)C(C)(C)O1 | 4.1 (≈ 14.6 µM)
C=CCNC(=O)OC/C=C(\C)C1=CC(=O)C(C)(C)O1 | 6.2 (≈ 23.4 µM)

Test system: MT4
Assay: Inhibitory activity against proliferation of human T-lymphocyte MT-4 tumor cell line
Format: functional, cell-based
Conditions: not given
Method in brief: as §2

SMILES | IC50 [µg/mL]
COc1ccc(/C=C/C=C(\C)C2=CC(=O)C(C)(C)O2)cc1 | 5.7 (≈ 20 µM)
C/C(=C\COC(=O)NC(C)C)C1=CC(=O)C(C)(C)O1 | 2.3 (≈ 8.6 µM)
C/C(=C\COC(=O)NC1CCCCC1)C1=CC(=O)C(C)(C)O1 | 2.4 (≈ 7.81 µM)
C/C(=C\C=C/C1CCCCC1)C1=CC(=O)C(C)(C)O1 | 8.4 (≈ 32.3 µM)
C/C(=C\C=C\c1ccccc1)C1=CC(=O)C(C)(C)O1 | 6.5 (≈ 25.6 µM)
C/C(=C\COC(=O)NCc1ccccc1)C1=CC(=O)C(C)(C)O1 | 2 (≈ 6.34 µM)
C/C(=C\COC(=O)Nc1ccccc1)C1=CC(=O)C(C)(C)O1 | 103 (≈ 342 µM)
CCCCNC(=O)OC/C=C(\C)C1=CC(=O)C(C)(C)O1 | 1.2 (≈ 4.27 µM)
C/C(=C\COC(=O)NC(C)(C)C)C1=CC(=O)C(C)(C)O1 | 2.1 (≈ 7.46 µM)
C=CCNC(=O)OC/C=C(\C)C1=CC(=O)C(C)(C)O1 | 2.8 (≈ 10.6 µM)

Test system: FM3A
Assay: Inhibitory activity against proliferation of murine mammary carcinoma FM3A tumor cell line
Format: functional, cell-based
Conditions: Mus musculus
Method in brief: as §1

SMILES | IC50 [µg/mL]
COc1ccc(/C=C/C=C(\C)C2=CC(=O)C(C)(C)O2)cc1 | 25 (≈ 87.9 µM)
C/C(=C\COC(=O)NC(C)C)C1=CC(=O)C(C)(C)O1 | 7.2 (≈ 26.9 µM)
C/C(=C\COC(=O)NC1CCCCC1)C1=CC(=O)C(C)(C)O1 | 13 (≈ 42.3 µM)
C/C(=C\C=C/C1CCCCC1)C1=CC(=O)C(C)(C)O1 | 10.8 (≈ 41.5 µM)
C/C(=C\C=C\c1ccccc1)C1=CC(=O)C(C)(C)O1 | 15 (≈ 59 µM)
C/C(=C\COC(=O)NCc1ccccc1)C1=CC(=O)C(C)(C)O1 | 8.1 (≈ 25.7 µM)
C/C(=C\COC(=O)Nc1ccccc1)C1=CC(=O)C(C)(C)O1 | > 200
CCCCNC(=O)OC/C=C(\C)C1=CC(=O)C(C)(C)O1 | 7.7 (≈ 27.4 µM)
C/C(=C\COC(=O)NC(C)(C)C)C1=CC(=O)C(C)(C)O1 | 7.1 (≈ 25.2 µM)
C=CCNC(=O)OC/C=C(\C)C1=CC(=O)C(C)(C)O1 | 7.6 (≈ 28.6 µM)

Test system: FM3A
Assay: Inhibitory activity against proliferation of murine (FM3A) tumor cell.
Format: functional, cell-based
Conditions: Mus musculus
Method in brief: as §1

SMILES | IC50 [µg/mL]
COc1cc2ccc(=O)oc2cc1OC/C=C(\C)C1=CC(=O)C(C)(C)O1 | 3.9 (≈ 10.9 µM)
C/C(=C\C=C\c1ccc2ccc(=O)oc2c1)C1=CC(=O)C(C)(C)O1 | > 100
CCCCCCCCNC(=O)OC/C=C(\C)C1=CC(=O)C(C)(C)O1 | 7.1 (≈ 21 µM)
C/C(=C\COC(=O)NCCCl)C1=CC(=O)C(C)(C)O1 | 20.8 (≈ 72.3 µM)
